We go through 61 compounds from PubChem BioAssay AID635 (SRMLSC, 2007).

The whole screen tested about 1,300 compounds, of which about 40 (3%) were called active. The list is a sample of the results. Results with a measured potency or affinity are listed apart. Values without a mark were called inactive. The rule behind the calls is not given here.

A short description of the experiment: growth inhibition of wild-type E. coli BW25113 pool, dose response, OD615 (AID 635).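 Note: growth measured after 20 h with compound at 37 °C.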 The note with it: pooled mutant strains; at 100 µM (top of the series). Summed up:
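Material: Keio BW25113 knockout pool, 1,275 strains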
With `N=C(N)c1c(O)n(C2CCCCC2)c(=O)n(C2CCCCC2)c1=O`, the growth inhibition was 3.33%.

Take `O=C(c1ccc(COc2ccc3c(c2)CCC3)o1)N1CCN(c2ccccc2)CC1`: the growth inhibition is -0.73%.

As to `CC(C)c1ccc(Nc2nc(NCc3ccco3)nc(N3CCOCC3)n2)cc1`, the growth inhibition was -1.77%.

On to `C=CCn1c(SCC(=O)Nc2ccc3c(c2)CCC3)nnc1-c1cccs1`, for which the growth inhibition was -0.97%.

Consider `CCOC(=O)C1CCN(C(c2cccnc2)c2c(NC(=O)c3ccco3)sc(C)c2C)CC1` (stereo unspecified), for which the growth inhibition was -3.15%.

On to `COC(=O)c1cccc(-n2nnnc2SCC(=O)Nc2nc3c(s2)CCCC3)c1`, for which the growth inhibition was -0.44%.

In the case of `O=c1c(-c2nc3ccccc3o2)c2oc3ccccc3n2c2ccccc12`, the growth inhibition is -2.69%.

For the compound `COc1cccc(-c2cc(C(=O)N3CCc4ccccc4C3)no2)c1`, the growth inhibition is -1.57%.

As to `CC(C)CCOC(=O)c1c(N)n(CC2CCCO2)c2nc3ccccc3nc12` (stereo unspecified), the growth inhibition is 4.63%.

On to `Cc1ccc(SCC(=O)N(Cc2nc(-c3ccccc3)no2)C(C)C)cc1`, for which the growth inhibition is 3.99%.

Regarding `N#Cc1ccc(NC(=O)Nc2ccc(Cl)cc2)cc1`, the growth inhibition is 12.7%.

Turning to `O=C(c1ccc2c(=O)n(C3CCCC3)c(=S)[nH]c2c1)N1CCN(C2CCCCC2)CC1`, the growth inhibition is 0.27%.

For `O=C(COc1ccccc1)Nc1ccccc1N1CCCCC1`, the growth inhibition was -2.29%.

Turning to `COCc1nnc(NC(=O)c2ccc(S(=O)(=O)N(C)C3CCCCC3)cc2)o1`, the growth inhibition is 0.24%.

Regarding `O=S(=O)(N1CCCCC1)n1c(Cc2ccccc2)nc2ccccc21`, the growth inhibition is 2.59%.

On to `CCCCOc1ccc(S(=O)(=O)N2CCCCCC2)cc1`, for which the growth inhibition was 3.61%.

As to `OC(COc1ccc(Cl)c2ccccc12)CN1CCN(c2ccccn2)CC1` (stereo unspecified), the growth inhibition was -3.05%.

Take `Cc1ccc(Nc2nc(CSc3nnnn3-c3ccccc3)cs2)cc1`: the growth inhibition is -12.4%.

As for `CCOC(=O)c1cn(CC)c2cc(N3CCOCC3)c(F)cc2c1=O`, the growth inhibition is 3.52%.

As to `Cn1c(CSc2nc3ccccc3s2)nc2ccccc21`, the growth inhibition is -7.99%.

Take `Cc1ccc2[nH]c(=O)c(C(c3nnnn3C3CCCC3)N(Cc3cccnc3)Cc3ccco3)cc2c1` (stereo unspecified): the growth inhibition is 0.6%.

As to `COc1ccc(NS(=O)(=O)c2ccc3oc(Nc4ccc5c(c4)OCCO5)nc3c2)cc1`, the growth inhibition was -4.76%.

As to `COC(=O)c1c(NC(=O)Cc2cccs2)sc2c1CCCC2`, the growth inhibition was 4.36%.

For `CCCCOn1c(C)c(C(=O)OCC)c2c3nonc3ccc21`, the growth inhibition was 2.87%.

As for `CCOC(=O)c1c(-c2ccccc2)nnn1-c1nc(OCC)nc(N2CCCCC2)n1`, the growth inhibition was 0.78%.

Consider `CCOc1ccc(-c2nc(C#N)c(N3CCCCCC3)o2)cc1`, for which the growth inhibition was -1.95%.

`Cc1ccc(-n2c(C)cc(C3N=C(N)Nc4nc5ccccc5n43)c2C)c(C)c1` (stereo unspecified): the growth inhibition was 6.51%.

Consider `N#Cc1c(NC(NC(=O)c2ccco2)C(=O)c2ccccc2)sc2c1CCCC2` (stereo unspecified), for which the growth inhibition is 1.57%.

Take `CCOc1ccc(OCCSc2nnnn2C2CCCCC2)cc1`: the growth inhibition was 2.59%.

As to `Cc1cccc(Nc2nc(NCc3ccco3)nc(N3CCOCC3)n2)c1`, the growth inhibition is 0.54%.

For `CC(C)(C)C(=O)Cn1c(=N)n(Cc2ccccc2)c2ccccc21`, the growth inhibition is 1.48%.

Turning to `COc1ccc(CN(C(=O)CN2C(=O)COc3ccccc32)C2CCCC2)c(OC)c1`, the growth inhibition was 6.95%.

`COc1cc(-c2nc(Cc3ccccc3Cl)no2)cc(OC)c1OC`: the growth inhibition is -4.44%.

For `CCc1nc2sc3ccccc3c(=O)c2c(=O)n1Cc1ccco1`, the growth inhibition was 5.6%.

Turning to `c1ccc2c(c1)CCN(c1nc3cc4c(cc3s1)OCCO4)C2`, the growth inhibition is 0.44%.

Regarding `CCOC(=O)c1cn(CC)c2cc(N3CCCCC3)c(F)cc2c1=O`, the growth inhibition is -1.4%.

As for `CCn1cc(C(=O)O)c(=O)c2cc(OC)ccc21`, the growth inhibition is -5.37%.

On to `CCOC(=O)c1sc(NC(=O)CSc2n[nH]c(-c3ccccc3)n2)c(C#N)c1C`, for which the growth inhibition was 1.14%.

`Cc1cccc(N2CCN(C(=O)C34CC5CC(CC(C5)C3)C4)CC2)c1C`: the growth inhibition was 4.49%.

As for `COc1ccc(OCC(O)Cn2c(=N)n(Cc3ccccc3)c3ccccc32)cc1` (stereo unspecified), the growth inhibition was 12.8%.

With `O=C(NC1CCCCCCC1)c1ccccc1O`, the growth inhibition was 0.38%.

In the case of `CCOC(=O)N1CCN(c2nc3ccccc3nc2C(C#N)S(=O)(=O)c2ccc(C)cc2)CC1` (stereo unspecified), the growth inhibition was -1.57%.

Consider `Cc1ccccc1Cn1nc(C)c(NC(=O)c2noc3c2CCc2ccccc2-3)c1C`, for which the growth inhibition was -4.26%.

For `CCOC(=O)c1ccc(-n2[nH]c(-c3ccccc3)cc2=O)cc1`, the growth inhibition was -2.7%.

`COc1ccc(S(=O)(=O)N(Cc2cccs2)C2CCCC2)cc1`: the growth inhibition is 3.24%.

In the case of `Cc1ccc(C)c(SCC(=O)Nc2nnc(-c3ccccc3)o2)c1`, the growth inhibition was 6.77%.

Turning to `O=C(CN(C(=O)CNC(=O)c1ccco1)c1ccc(Cl)c(Cl)c1)NC1CCCCC1`, the growth inhibition is 1.85%.

`COC(=O)c1ccc(OC)c(CSc2nnc(COc3ccccc3)o2)c1`: the growth inhibition was 0.08%.

For the compound `CCCn1nnnc1NC(=O)CSc1ccc(Cl)cc1`, the growth inhibition is 1.76%.

For `c1ccc2oc(SCc3nc4ccccc4s3)nc2c1`, the growth inhibition is -0.66%.

Consider `COc1cc2cc(C(c3nnnn3C3CCCCC3)N(C)C3CCCCC3)c(=O)[nH]c2cc1OC` (stereo unspecified), for which the growth inhibition is -2.92%.

Turning to `CCN(CC)c1nc(N)c2c(N)nc3c(c2c1C#N)CC(c1ccccc1)O3` (stereo unspecified), the growth inhibition was 9.58%.

Regarding `Cc1cc(NC(=O)Cn2nnc3sc4c(c3c2=O)CCC(C(C)(C)C)C4)no1` (stereo unspecified), the growth inhibition is -1.22%.

Regarding `Cc1ccc(Cl)cc1NC(=O)CC(O)(C(F)(F)F)C(F)(F)F`, the growth inhibition is 15.3%.

Turning to `c1ccc(-c2oc3ncnc(NCCCn4ccnc4)c3c2-c2ccccc2)cc1`, the growth inhibition is 13.2%.

In the case of `COc1cccc(-c2csc(N3CCN(C(=O)C4CCCCC4)CC3)n2)c1`, the growth inhibition was -1.87%.

Turning to `CCOC(=O)c1ccc(NC(=O)CCc2nc(-c3ccccc3Cl)no2)cc1`, the growth inhibition was -0.84%.

On to `COc1ccccc1N1CCN(C(c2ccccc2Cl)c2nnnn2C(C)(C)C)CC1` (stereo unspecified), for which the growth inhibition was -0.1%.

With `CCOC(=O)C1CN(c2cc3c(cc2F)c(=O)c(C(=O)O)cn3CC)OC1C(=O)OCC` (stereo unspecified), the growth inhibition is 0.67%.

On to `Cc1cc(NC(=O)C2CCCCC2)nc2c1c(=O)oc1ccccc12`, for which the growth inhibition was -2.5%.

Regarding `N#Cc1nc(COc2ccc(F)cc2)oc1N1CCN(Cc2ccccc2)CC1`, the growth inhibition was -4.59%.
